Data reported in ChEMBL document CHEMBL5365494, “Bis-6-amidino-benzothiazole Derivative that Cures Experimental Stage 1 African Trypanosomiasis with a Single Dose” (J Med Chem, 2023).

Columns and labels:
[1] = Cytotoxicity against rat L6 cells assessed as cell growth inhibition incubated for 6 days by resazurin dye based assay; assay type: toxicity
Procedure, shortened: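 Rat L6 myoblasts seeded at 1×10⁴ mL⁻¹ in RPMI-1640 with a range of compound concentrations, 6 days at 37 °C; resazurin added, 6 h further, fluorescence ex 545/em 590 nm.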

[2] = Selectivity index, ratio of EC50 for cytotoxicity against rat L6 cells to EC50 for antitrypanosomal activity against bloodstream form of Trypanosoma brucei brucei 221a variant; assay type: toxicity, cell-based; conditions: read-out: Ratio EC50
Procedure, shortened: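 L6 rat myoblasts seeded at 1×10^4 mL^-1 in RPMI-1640 with a compound concentration range for 6 days at 37 °C. Resazurin added for 6 h, then fluorescence read.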

[3] = system: Trypanosoma brucei; assay: Antitrypanosomal activity against blood stream form of Trypanosoma brucei 221a variant assessed as parasite growth inhibition measured after 48 hrs by resazurin dye based fluorescence analysis; assay type: functional, organism-based; conditions: for EC50: 48 h; for EC90: time 48 hrs
Procedure, shortened: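 Bloodstream-form T. b. brucei 221a (MiTat1.2a) in modified Iscove's medium at 37 °C, started at 2.5×10^4 mL^-1 with a concentration range. After 48 h, resazurin was added for a further 16 h. Fluorescence read at ex 545/em 590 nm. EC50 and EC90 taken from three independent replicates.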

[4] = Metabolic stability in mouse liver microsomes assessed as half life at 1 uM measured upto 60 mins in presence of NADPH by LC-MS/MS analysis; assay type: ADME, Microsome; conditions: 1 h
[5] = Apparent permeability across apical to basolateral side in MDCK-MDR1 cells at 10 uM measured for 60 mins by LC-MS/MS analysis; assay type: ADME, cell-based, Canis lupus familiaris; conditions: dog
Procedure, shortened: (§1)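 MDCKII-hMDR1 monolayers on inserts, compound 10 μM (1% DMSO) in duplicate, 60 min at 37 °C, bidirectional, with and without elacridar 2 μM. Amprenavir as P-gp control, Lucifer yellow for monolayer integrity; compound quantified by LC–MS/MS.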

[6] = Apparent permeability across basolateral to apical side in MDCK-MDR1 cells at 10 uM measured for 60 mins by LC-MS/MS analysis; assay type: ADME, cell-based, Canis lupus familiaris; conditions: dog, MDCK-MDR1; procedure, shortened: as §1
[7] = Efflux ratio of apparent permeability across basolateral to apical side over apical to basolateral side in MDCK-MDR1 cells at 10 uM measured for 60 mins by LC-MS/MS analysis; assay type: ADME, cell-based, Canis lupus familiaris; conditions: dog, mdck-mdr1, 1 h
Procedure, shortened: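 MDCKII cells overexpressing human MDR1 (P-glycoprotein) grown as monolayers on inserts; bidirectional transport (apical-to-basolateral and basolateral-to-apical) of 10 μM compound (1% DMSO) at 37 °C for 60 min, in duplicate, with and without P-gp inhibitor elacridar (2 μM). Monolayer integrity checked with Lucifer yellow; amprenavir as P-gp control. Compound quantified by LC–MS/MS; efflux ratio = BA Papp/AB Papp.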

In the case of c1cc2nc(CCc3nc4ccc(C5=NCCCN5)cc4s3)sc2cc1C1=NCCCN1, the EC50 at 6 days [1] is reported as greater than 140000 nM, the selectivity ratio [2] is reported as greater than 59 and the EC50 [3] is reported as 2380 nM. For the same compound, the EC90 [3] was 3480 nM.
Work on c1cc2nc(CCCCCCc3nc4ccc(C5=NCCN5)cc4s3)sc2cc1C1=NCCN1 yielded an EC50 at 6 days [1] of 10900 nM, a selectivity ratio [2] of 13 and an EC50 [3] of 820 nM. For the same compound, the EC90 [3] was 1880 nM.
In the case of c1cc2nc(CCCCc3nc4ccc(C5=NCCN5)cc4s3)sc2cc1C1=NCCN1, the EC50 at 6 days [1] is reported as 93000 nM, the selectivity ratio [2] is reported as 82 and the EC50 [3] is reported as 1140 nM. The EC90 [3] was 1870 nM.
C[C@]12CC[C@H]3[C@@H](CCC4=CC(=O)CC[C@@]43C)[C@@H]1CC[C@@H]2O [TESTOSTERONE] showed a t1/2 [4] of 6.7 min.
In the case of c1cc2nc(CCCCc3nc4ccc(C5=NCCCN5)cc4s3)sc2cc1C1=NCCCN1, the EC50 at 6 days [1] is reported as greater than 130000 nM, the selectivity ratio [2] is reported as greater than 680 and the EC50 [3] is reported as 190 nM. The EC90 [3] was 310 nM.
Compound CC(C)CN(C[C@@H](O)[C@H](Cc1ccccc1)NC(=O)O[C@H]1CCOC1)S(=O)(=O)c1ccc(N)cc1 [AMPRENAVIR] has a Papp A→B at 1 h, 10 µM [5] of 0.5 ×10⁻⁶ cm/s.
Work on C(=C\c1nc2ccc(C3=NCCN3)cc2s1)/c1nc2ccc(C3=NCCN3)cc2s1 yielded an EC50 at 6 days [1] of 4100 nM, a selectivity ratio [2] of 22 and an EC50 [3] of 190 nM. The EC90 [3] was 680 nM.
Work on c1cc2nc(C3CCC(c4nc5ccc(C6=NCCN6)cc5s4)CC3)sc2cc1C1=NCCN1 (stereo not drawn) yielded an EC50 at 6 days [1] of 4150 nM, a selectivity ratio [2] of 17 and an EC50 [3] of 240 nM. It also gave an EC90 [3] of 490 nM.
Work on N=C(N)c1ccc2nc(CCCCc3nc4ccc(C(=N)N)cc4s3)sc2c1 yielded an EC50 at 6 days [1] of 134000 nM, a selectivity ratio [2] of 2100 and an EC50 [3] of 63 nM. For the same compound, the EC90 [3] was 131 nM.
In the case of N=C(N)c1ccc2nc(CCCCCCc3nc4ccc(C(=N)N)cc4s3)sc2c1, the EC50 at 6 days [1] is reported as 42500 nM, the selectivity ratio [2] is reported as 48 and the EC50 [3] is reported as 890 nM. It also gave an EC90 [3] of 1520 nM.
Compound c1cc2nc(CCCc3nc4ccc(C5=NCCN5)cc4s3)sc2cc1C1=NCCN1 has an EC50 at 6 days [1] greater than 150000 nM, a selectivity ratio [2] greater than 28 and an EC50 [3] of 5390 nM. The EC90 [3] was 9010 nM.
N=C(N)c1ccc2nc(CCCc3nc4ccc(C(=N)N)cc4s3)sc2c1 gave an EC50 at 6 days [1] greater than 160000 nM, a selectivity ratio [2] greater than 470 and an EC50 [3] of 340 nM. It also gave an EC90 [3] of 750 nM.
c1cc2nc(CCCCCCc3nc4ccc(C5=NCCCN5)cc4s3)sc2cc1C1=NCCCN1 gave an EC50 at 6 days [1] greater than 130000 nM, a selectivity ratio [2] greater than 4600 and an EC50 [3] of 28 nM. For the same compound, the EC90 [3] was 56 nM.
With c1cc2nc(C3CCC(c4nc5ccc(C6=NCCCN6)cc5s4)CC3)sc2cc1C1=NCCCN1 (stereo not drawn) the EC50 at 6 days [1] was greater than 130000 nM, the selectivity ratio [2] was greater than 6200 and the EC50 [3] was 21 nM. It also gave an EC90 [3] of 31 nM.
With N=C(N)c1ccc2nc(CCCCCc3nc4ccc(C(=N)N)cc4s3)sc2c1 the EC50 at 6 days [1] was 114000 nM, the selectivity ratio [2] was 1200 and the EC50 [3] was 98 nM. It also gave an EC90 [3] of 145 nM.
Compound c1cc2nc(CCCCCCCc3nc4ccc(C5=NCCN5)cc4s3)sc2cc1C1=NCCN1 has an EC50 at 6 days [1] of 6850 nM, a selectivity ratio [2] of 4.6 and an EC50 [3] of 1490 nM. The EC90 [3] was 2520 nM.
In the case of N=C(N)c1ccc2nc(CCCCCCCc3nc4ccc(C(=N)N)cc4s3)sc2c1, the EC50 at 6 days [1] is reported as 13900 nM, the selectivity ratio [2] is reported as 18 and the EC50 [3] is reported as 740 nM. It also gave an EC90 [3] of 1390 nM.
With N=C(N)c1ccc2nc(/C=C/c3nc4ccc(C(=N)N)cc4s3)sc2c1 the EC50 at 6 days [1] was 2480 nM, the selectivity ratio [2] was 210 and the EC50 [3] was 12 nM. The EC90 [3] was 22 nM.
With c1cc2nc(CCCCCc3nc4ccc(C5=NCCN5)cc4s3)sc2cc1C1=NCCN1 the EC50 at 6 days [1] was 93500 nM, the selectivity ratio [2] was 60 and the EC50 [3] was 1560 nM. For the same compound, the EC90 [3] was 2110 nM.
For Cn1c(=O)c2c(ncn2C)n(C)c1=O [CAFFEINE], the t1/2 [4] was greater than 60 min.
Compound O=C(O)Cc1ccccc1Nc1c(Cl)cccc1Cl [DICLOFENAC] has a Papp A→B at 1 h, 10 µM [5] of 47.3 ×10⁻⁶ cm/s, a Papp B→A at 1 h, 10 µM [6] of 31.2 ×10⁻⁶ cm/s and a Ratio [7] of 0.7.
For CSc1ccc(OCc2ncc([N+](=O)[O-])n2C)cc1 [FEXINIDAZOLE], the EC50 [3] was 2400 nM and the EC90 [3] was 4510 nM.
Work on C(=C\c1nc2ccc(C3=NCCCN3)cc2s1)/c1nc2ccc(C3=NCCCN3)cc2s1 yielded an EC50 at 6 days [1] of 51800 nM, a selectivity ratio [2] of 520 and an EC50 [3] of 100 nM. The EC90 [3] was 160 nM.
For N=C(N)c1ccc2nc(CCc3nc4ccc(C(=N)N)cc4s3)sc2c1, the EC50 at 6 days [1] was greater than 170000 nM, the selectivity ratio [2] was greater than 680 and the EC50 [3] was 250 nM. The EC90 [3] was 400 nM.
In the case of c1cc2nc(CCc3nc4ccc(C5=NCCN5)cc4s3)sc2cc1C1=NCCN1, the EC50 at 6 days [1] is reported as 80600 nM, the selectivity ratio [2] is reported as 22 and the EC50 [3] is reported as 3640 nM. For the same compound, the EC90 [3] was 7820 nM.
